Converted amounts (≈) assume the structure as drawn.
Assays:
Pseudomonas aeruginosa [1] = assay: Antibacterial activity against Pseudomonas aeruginosa ATCC 27853 at 100 ug/ml after 24 hrs by disc-diffusion method; type: functional; details: ATCC 27853, 24 h, read-out: IZ
Bacillus subtilis [2] = assay: Antibacterial activity against Bacillus subtilis ATCC 6633 at 100 ug/ml after 24 hrs by disc-diffusion method; type: functional; details: ATCC 6633, 24 h, read-out: IZ
Staphylococcus aureus [3] = assay: Antibacterial activity against Staphylococcus aureus ATCC 25923 at 200 ug/ml after 24 hrs by disc-diffusion method; type: functional; details: ATCC 25923, 24 h, read-out: IZ
Escherichia coli [4] = assay: Antibacterial activity against Escherichia coli ATCC 25922 at 200 ug/ml after 24 hrs by disc-diffusion method; type: functional; details: ATCC 25922, 24 h, read-out: IZ
Escherichia coli [5] = assay: Antibacterial activity against Escherichia coli ATCC 25922 after 24 hrs by broth dilution technique; type: functional; details: ATCC 25922, 24 h
Outline: (§1)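 MIC by broth dilution: nutrient broth containing logarithmic two-fold serial dilutions of compound was inoculated with about 5 × 10⁵ c.f.u. of actively dividing bacteria.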

Bacillus subtilis [6] = assay: Antibacterial activity against Bacillus subtilis ATCC 6633 at 200 ug/ml after 24 hrs by disc-diffusion method; type: functional; details: ATCC 6633, 24 h, read-out: IZ
Candida albicans [7] = assay: Antifungal activity against Candida albicans after 48 hrs; type: functional
Candida albicans [8] = assay: Antifungal activity against Candida albicans at 100 ug/ml after 48 hrs by agar diffusion method; type: functional; details: read-out: IZ
Outline: (§2)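 Agar well diffusion on Sabouraud agar (peptone 1 g, D-glucose 4 g, agar 2 g per 100 ml water, pH 5.7). Plates were lawned with a saline suspension of spores, excess was decanted, and plates were dried 1 h at 37 °C. Compounds in DMSO went into punched wells, and inhibition zones were measured against controls, with voriconazole as standard.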

Aspergillus niger [9] = assay: Antifungal activity against Aspergillus niger at 200 ug/ml after 48 hrs by agar diffusion method; type: functional; details: read-out: IZ; outline: as §2
Escherichia coli [10] = assay: Antibacterial activity against Escherichia coli ATCC 25922 after 18 to 24 hrs; type: functional
Candida albicans [11] = assay: Antifungal activity against Candida albicans at 200 ug/ml after 48 hrs by agar diffusion method; type: functional; details: read-out: IZ; outline: as §2
Aspergillus niger [12] = assay: Antifungal activity against Aspergillus niger after 48 hrs; type: functional
Pseudomonas aeruginosa [13] = assay: Antibacterial activity against Pseudomonas aeruginosa ATCC 27853 after 18 to 24 hrs; type: functional
Bacillus subtilis [14] = assay: Antibacterial activity against Bacillus subtilis ATCC 6633 after 24 hrs by broth dilution technique; type: functional; details: ATCC 6633, 24 h; outline: as §1
Bacillus subtilis [15] = assay: Antibacterial activity against Bacillus subtilis ATCC 6633 after 18 to 24 hrs; type: functional
Pseudomonas aeruginosa [16] = assay: Antibacterial activity against Pseudomonas aeruginosa ATCC 27853 at 200 ug/ml after 24 hrs by disc-diffusion method; type: functional; details: ATCC 27853, 24 h, read-out: IZ
Aspergillus niger [17] = assay: Antifungal activity against Aspergillus niger at 100 ug/ml after 3 to 4 days by agar diffusion method; details: read-out: IZ
Escherichia coli [18] = assay: Antibacterial activity against Escherichia coli ATCC 25922 at 100 ug/ml after 24 hrs by disc-diffusion method; type: functional; details: ATCC 25922, 24 h, read-out: IZ
Pseudomonas aeruginosa [19] = assay: Antibacterial activity against Pseudomonas aeruginosa ATCC 27853 after 24 hrs by broth dilution technique; type: functional; details: ATCC 27853, 24 h; outline: as §1
Staphylococcus aureus [20] = assay: Antibacterial activity against Staphylococcus aureus ATCC 25923 after 18 to 24 hrs; type: functional
Staphylococcus aureus [21] = assay: Antibacterial activity against Staphylococcus aureus ATCC 25923 after 24 hrs by broth dilution technique; type: functional; details: ATCC 25923, 24 h; outline: as §1
Staphylococcus aureus [22] = assay: Antibacterial activity against Staphylococcus aureus ATCC 25923 at 100 ug/ml after 24 hrs by disc-diffusion method; type: functional; details: ATCC 25923, 24 h, read-out: IZ

Row | SMILES | zone of inhibition at 100 µg/mL (Pseudomonas aeruginosa [1]) [mm] | zone of inhibition at 100 µg/mL (Bacillus subtilis [2]) [mm] | zone of inhibition at 200 µg/mL (Staphylococcus aureus [3]) [mm] | zone of inhibition at 200 µg/mL (Escherichia coli [4]) [mm] | MIC (Escherichia coli [5]) [µg/mL] | zone of inhibition at 200 µg/mL (Bacillus subtilis [6]) [mm] | zone of inhibition at 100 µg/mL (Candida albicans [8]) [mm] | zone of inhibition at 200 µg/mL (Aspergillus niger [9]) [mm] | MBC (Escherichia coli [10]) [µg/mL] | zone of inhibition at 200 µg/mL (Candida albicans [11]) [mm] | MBC (Pseudomonas aeruginosa [13]) [µg/mL] | MIC (Bacillus subtilis [14]) [µg/mL] | MBC (Bacillus subtilis [15]) [µg/mL] | zone of inhibition at 200 µg/mL (Pseudomonas aeruginosa [16]) [mm] | zone of inhibition at 100 µg/mL (Aspergillus niger [17]) [mm] | zone of inhibition at 100 µg/mL (Escherichia coli [18]) [mm] | MIC (Pseudomonas aeruginosa [19]) [µg/mL] | MBC (Staphylococcus aureus [20]) [µg/mL] | MIC (Staphylococcus aureus [21]) [µg/mL] | zone of inhibition at 100 µg/mL (Staphylococcus aureus [22]) [mm] | further results
1 | COc1ccc(C(=O)/C=C/c2ccc(OCc3nnc(-c4ccc(C)cc4)o3)c(OC)c2)cc1 | 23 | 12 | 17 | 21 | 6 (≈ 13.1 µM) | 14 | 16 | 23 | 25 (≈ 54.8 µM) | 18 | 25 (≈ 54.8 µM) | 12.5 (≈ 27.4 µM) | 25 (≈ 54.8 µM) | 24 | 20 | 19 | 12.5 (≈ 27.4 µM) | 25 (≈ 54.8 µM) | 12.5 (≈ 27.4 µM) | 15 | MFC (Candida albicans [7]): 25 µg/mL (≈ 54.8 µM); MIC (Candida albicans [7]): 12.5 µg/mL (≈ 27.4 µM); MFC (Aspergillus niger [12]): 25 µg/mL (≈ 54.8 µM); MIC (Aspergillus niger [12]): 12.5 µg/mL (≈ 27.4 µM)
2 | COc1cc(/C=C/C(=O)c2ccc(O)cc2)ccc1OCc1nnc(COc2ccccc2)o1 | 25 | 14 | 18 | 22 | 6 (≈ 13.1 µM) | 16 | 17 | 24 | 12.5 (≈ 27.3 µM) | 19 | 25 (≈ 54.5 µM) | 12.5 (≈ 27.3 µM) | 25 (≈ 54.5 µM) | 27 | 22 | 20 | 12.5 (≈ 27.3 µM) | 12.5 (≈ 27.3 µM) | 6 (≈ 13.1 µM) | 17 | MFC (Candida albicans [7]): 25 µg/mL (≈ 54.5 µM); MIC (Candida albicans [7]): 12.5 µg/mL (≈ 27.3 µM); MFC (Aspergillus niger [12]): 12.5 µg/mL (≈ 27.3 µM); MIC (Aspergillus niger [12]): 6 µg/mL (≈ 13.1 µM)
3 | COc1cc(/C=C/C(=O)c2ccccc2)ccc1OCc1nnc(COc2ccccc2)o1 | 23 | 12 | 17 | 20 | 12.5 (≈ 28.3 µM) | 14 | 16 | 25 | 12.5 (≈ 28.3 µM) | 18 | 25 (≈ 56.5 µM) | 12.5 (≈ 28.3 µM) | 25 (≈ 56.5 µM) | 24 | 22 | 18 | 12.5 (≈ 28.3 µM) | 12.5 (≈ 28.3 µM) | 6 (≈ 13.6 µM) | 15 | MFC (Candida albicans [7]): 25 µg/mL (≈ 56.5 µM); MIC (Candida albicans [7]): 12.5 µg/mL (≈ 28.3 µM); MFC (Aspergillus niger [12]): 12.5 µg/mL (≈ 28.3 µM); MIC (Aspergillus niger [12]): 6 µg/mL (≈ 13.6 µM)
4 | COc1cc(/C=C/C(=O)c2ccc(O)cc2)ccc1OCc1nnc(-c2ccccc2O)o1 | 27 | 16 | 20 | 24 | 12.5 (≈ 28.1 µM) | 18 | 21 | 29 | 25 (≈ 56.3 µM) | 24 | 12.5 (≈ 28.1 µM) | 6 (≈ 13.5 µM) | 12.5 (≈ 28.1 µM) | 28 | 27 | 23 | 6 (≈ 13.5 µM) | 12.5 (≈ 28.1 µM) | 6 (≈ 13.5 µM) | 19 | MFC (Candida albicans [7]): 12.5 µg/mL (≈ 28.1 µM); MIC (Candida albicans [7]): 6 µg/mL (≈ 13.5 µM); MFC (Aspergillus niger [12]): 12.5 µg/mL (≈ 28.1 µM); MIC (Aspergillus niger [12]): 6 µg/mL (≈ 13.5 µM)
5 | COc1cc(/C=C/C(=O)c2ccccc2)ccc1OCc1nnc(-c2ccc(C)cc2)o1 | 23 | 12 | 16 | 21 | 6 (≈ 14.1 µM) | 14 | 15 | 22 | 25 (≈ 58.6 µM) | 16 | 50 (≈ 117 µM) | 6 (≈ 14.1 µM) | 12.5 (≈ 29.3 µM) | 25 | 20 | 19 | 12.5 (≈ 29.3 µM) | 25 (≈ 58.6 µM) | 6 (≈ 14.1 µM) | 15 | MFC (Candida albicans [7]): 25 µg/mL (≈ 58.6 µM); MIC (Candida albicans [7]): 12.5 µg/mL (≈ 29.3 µM)
6 | COc1cc(/C=C/C(=O)c2ccc(O)cc2)ccc1OCc1nnc(-c2ccc(C)cc2)o1 | 23 | 12 | 17 | 20 | 12.5 (≈ 28.3 µM) | 14 | 15 | 23 | 25 (≈ 56.5 µM) | 17 | 100 (≈ 226 µM) | 12.5 (≈ 28.3 µM) | 25 (≈ 56.5 µM) | 25 | 20 | 19 | 25 (≈ 56.5 µM) | 50 (≈ 113 µM) | 25 (≈ 56.5 µM) | 15 | MFC (Candida albicans [7]): 100 µg/mL (≈ 226 µM); MIC (Candida albicans [7]): 25 µg/mL (≈ 56.5 µM)
7 | COc1cc(/C=C/C(=O)c2ccc(O)cc2)ccc1OCc1nnc(-c2ccc(Cl)cc2)o1 | 22 | 11 | 15 | 18 | 25 (≈ 54 µM) | 13 | 14 | 21 | 50 (≈ 108 µM) | 17 | 100 (≈ 216 µM) | 12.5 (≈ 27 µM) | 25 (≈ 54 µM) | 23 | 18 | 16 | 25 (≈ 54 µM) | 100 (≈ 216 µM) | 25 (≈ 54 µM) | 13 | MFC (Candida albicans [7]): 25 µg/mL (≈ 54 µM); MIC (Candida albicans [7]): 12.5 µg/mL (≈ 27 µM)
8 | COc1ccc(C(=O)/C=C/c2ccc(OCc3nnc(-c4ccc(Cl)cc4)o3)c(OC)c2)cc1 | 22 | 12 | 15 | 19 | 12.5 (≈ 26.2 µM) | 13 | 16 | 21 | 100 (≈ 210 µM) | 17 | 100 (≈ 210 µM) | 12.5 (≈ 26.2 µM) | 50 (≈ 105 µM) | 24 | 19 | 17 | 12.5 (≈ 26.2 µM) | 50 (≈ 105 µM) | 12.5 (≈ 26.2 µM) | 14 | MFC (Aspergillus niger [12]): 50 µg/mL (≈ 105 µM); MIC (Aspergillus niger [12]): 12.5 µg/mL (≈ 26.2 µM)
9 | COc1cc(/C=C/C(=O)c2ccc(O)cc2)ccc1OCc1nnc(-c2ccc([N+](=O)[O-])cc2)o1 | 21 | 10 | 13 | 17 | 50 (≈ 106 µM) | 11 | 13 | 19 | 100 (≈ 211 µM) | 15 | 100 (≈ 211 µM) | 12.5 (≈ 26.4 µM) | 50 (≈ 106 µM) | 23 | 17 | 15 | 12.5 (≈ 26.4 µM) | 50 (≈ 106 µM) | 25 (≈ 52.8 µM) | 12 | MFC (Aspergillus niger [12]): 100 µg/mL (≈ 211 µM); MIC (Aspergillus niger [12]): 25 µg/mL (≈ 52.8 µM)
10 | C[C@@H](c1ncncc1F)[C@](O)(Cn1cncn1)c1ccc(F)cc1F [VORICONAZOLE] | – | – | – | – | – | – | 24 | 30 | – | 26 | – | – | – | – | 28 | – | – | – | – | – | MFC (Candida albicans [7]): 12.5 µg/mL (≈ 35.8 µM); MIC (Candida albicans [7]): 6 µg/mL (≈ 17.2 µM); MFC (Aspergillus niger [12]): 12.5 µg/mL (≈ 35.8 µM); MIC (Aspergillus niger [12]): 6 µg/mL (≈ 17.2 µM)
11 | O=C(O)c1cn(C2CC2)c2cc(N3CCNCC3)c(F)cc2c1=O [CIPROFLOXACIN] | 32 | 21 | 24 | 27 | 6 (≈ 18.1 µM) | 22 | – | – | 12.5 (≈ 37.7 µM) | – | 12.5 (≈ 37.7 µM) | 6 (≈ 18.1 µM) | 12.5 (≈ 37.7 µM) | 33 | – | – | 6 (≈ 18.1 µM) | 12.5 (≈ 37.7 µM) | 6 (≈ 18.1 µM) | 23 | –

Reference: ChEMBL document CHEMBL1629517, “Molecular properties prediction, synthesis and antimicrobial activity of some newer oxadiazole derivatives” (2010)
